An excerpt weighted towards active compounds, which were near 1.7% of everything screened.
IDE act: human IDE activators in live cells, primary screen, fluorescence polarization, HEK cells, FAbeta-B substrate; FAbeta-B cleavage; 0% vehicle, 100% cell-free pure enzyme wells; activation, % at 5.96 µM; 340,000 tested, 0.073% active; Insulin-degrading enzyme (Homo sapiens), P14735;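 active = activation above the mean of all tested compounds plus 3 SD, set per screening campaign, cut at about 17% in these data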
TPT1 inhibitor: Candida albicans TPT1 enzyme inhibitors, primary screen, biochemical, fluorescence polarization; tRNA 2'-phosphotransferase TPT1 (Candida albicans SC5314); recombinant caTPT1, FP RNA substrate dephosphorylation; inhibition, % at 5 µM; 300,000 tested, 0.81% active; AID 1962, 2009;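 active = inhibition above the mean of all tested compounds plus 3 SD, set per screening campaign, cut at about 24% in these data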;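 note: plate controls were DMSO alone for no effect and ferristatin control at 100 nM for full effect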
IDE cell inh: human IDE inhibitors in live cells, primary screen, fluorescence polarization, HEK cells, FAbetaB substrate; 320,000 tested, 0.41% active; Insulin-degrading enzyme (Homo sapiens), P14735; inhibition, % at 5.59 µM; FAbetaB cleavage;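 active = percent inhibition above the average of all tested compounds plus 3 SD, set per screening campaign, cut at about 16% in these data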;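 note: IDE supplied by intact live HEK cells; FP after avidin binding of uncleaved biotin substrate so inhibition keeps polarization high; 0% = DMSO wells and 100% = 60 µM reference IDE inhibitor Ii1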
CSN inh: inhibitors of CSN-mediated cullin deneddylation, primary screen, biochemical, fluorescence polarization, uHTS; COP9 signalosome complex subunit 5 (Homo sapiens), Q92905; 360,000 tested, 0.38% active; AID 651999, 2013; inhibition, % at 12.5 µM; Purified CSN, SCF-Nedd8-OG deneddylation;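 active = pattern-corrected inhibition above about 35%, with an unprinted fluorescence ratio check between 0.5 and 1.5, limit read from the data, passing the limit was not always enough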;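 note: 0% = enzyme with substrate and 100% = substrate without enzyme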
Target sequence (Q92905 whole entry, looked up, one chain of several): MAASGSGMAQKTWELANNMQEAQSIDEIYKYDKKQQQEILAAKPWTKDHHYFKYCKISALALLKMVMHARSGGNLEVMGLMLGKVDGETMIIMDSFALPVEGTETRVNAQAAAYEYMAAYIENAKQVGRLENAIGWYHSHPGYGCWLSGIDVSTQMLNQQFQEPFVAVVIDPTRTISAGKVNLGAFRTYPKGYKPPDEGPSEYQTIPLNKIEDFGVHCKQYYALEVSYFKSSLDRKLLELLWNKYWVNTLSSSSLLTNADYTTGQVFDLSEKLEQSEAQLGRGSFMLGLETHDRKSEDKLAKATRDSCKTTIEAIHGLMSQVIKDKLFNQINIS
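assay system = purified human Csn5 enzyme expressed in HEK293T cells | amount = 0.24 nM enzyme | buffer or medium = Tris/NaCl/DTT buffer, pH 7.5 | reagent = 10 nM SCFSkp2-Nedd8OG | compound = one concentration, 12.5 µM, 0.25% DMSO | times = 90 min reaction at room temperature | signal = FP | read-out basis = % inhibition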
HNF4A DNA FP: change in binding of human HNF4A to DNA, primary screen, biochemical, fluorescence polarization, FITC-DNA | activity change, % at 10 µM | 1 h | 360,000 tested, 0.3% active | Hepatocyte nuclear factor 4-alpha (Homo sapiens), P41235; in the data active = activity change above about 30%, passing the limit was not always enough
Rpn11 inh: Rpn11 (PSMD14) deubiquitinase inhibitors, primary screen, biochemical, fluorescence polarization, uHTS; human 26S proteasome, Ub4-pepOG fluorescence polarization; 20S core pre-blocked with epoxomicin; inhibition, % at 20 µM; 360,000 tested, 0.59% active; AID 588493, 2011;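 active = inhibition at 20 µM, scaled to each plate's controls, above about 33%, limit read from the data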
Target sequence (O00487 whole entry, looked up): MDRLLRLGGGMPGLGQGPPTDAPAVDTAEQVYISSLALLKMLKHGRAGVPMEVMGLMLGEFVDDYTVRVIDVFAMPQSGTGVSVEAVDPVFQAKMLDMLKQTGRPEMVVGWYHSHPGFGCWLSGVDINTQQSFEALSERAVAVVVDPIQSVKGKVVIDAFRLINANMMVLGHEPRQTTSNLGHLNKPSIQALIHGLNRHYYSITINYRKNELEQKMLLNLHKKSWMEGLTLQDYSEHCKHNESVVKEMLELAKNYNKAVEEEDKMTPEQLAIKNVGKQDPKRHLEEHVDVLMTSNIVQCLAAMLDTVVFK
caTPT1 confirm: Candida albicans TPT1 inhibitors, confirmation, biochemical, fluorescence polarization, triplicate; shares compounds with TPT1 inhibitor; recombinant caTPT1, RNase T1 coupled; inhibition, % at 5 µM; 2,400 tested, 74% active;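 active = inhibition above the primary screen limit, the mean inhibition of all tested compounds plus 3 SD, cut at about 25% in these data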
RNase T1 inh: RNase T1 inhibitors, counter-screen for TPT1 inhibitor project, biochemical, fluorescence polarization. shares compounds with TPT1 inhibitor. RNase T1 cleavage, 1536-well. inhibition, % at 5 µM. 2,400 tested, 83% active. AID 2153, 2009;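 active = inhibition above the solvent-only control well mean plus 3 SD, limit set per screening run, cut at about 23% in these data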;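 note: plate controls were DMSO wells with enzyme for no effect and wells without RNase T1 for full effect; inhibitors block cleavage so intact labeled substrate keeps polarization high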
The depositor's hits bear a star; . = no result shown; + = active, no number; ! = not confirmed by another sample.

SMILES	IDE act	TPT1 inhibitor	IDE cell inh	CSN inh	HNF4A DNA FP	Rpn11 inh	caTPT1 confirm	RNase T1 inh
CCOc1cc(/C=C2/C(=O)ON=C2C)ccc1O	-2	10	1	3	-1	3	.	.
Cc1cccc(N2CCN(C(=O)Cn3nc(C)n4cccc4c3=O)CC2C)c1 (stereo not given)	-3	-2	-1	4	-2	0	.	.
COc1ccc(N(CC(=O)N/N=C/c2ccc(-c3ccc([N+](=O)[O-])cc3)o2)S(=O)(=O)c2ccc(C)cc2)cc1Cl	2	43*	-4	14	22	32	42*	51*
CC1(C)CC(=O)C2=C(C1)OC(N)=C(C#N)C21CCN(Cc2ccccc2)CC1	2	27*	1	-1	1	-15	22	32*
N#C/C(=C/c1ccc(-c2cc(C(=O)O)cc(C(=O)O)c2)o1)c1nc2ccccc2s1	.	141*	27*	.	.	.	141*	133*
Cn1c(CNC(=O)CNC(=O)c2ccc(C(C)(C)C)cc2)cc(=O)n(C)c1=O	6	-4	1	1	3	-2	.	.
COCc1cccc(-c2csc(C(C)(NC(C)=O)c3ccc(OC)cc3)n2)c1 (stereo not given)	.	.	.	1	4	-6	.	.
Cc1ccc(OCCNC(=O)c2cccc(S(=O)(=O)N3CCN(C)CC3)c2)cc1	0	.	2	-6	-2	-5	.	.
Cc1ccc(NC(=O)CN2C(=O)N/C(=C/c3ccc(C)s3)C2=O)cc1	-9	71*	8	58*	101	.	66*	76*
CCC1(c2ccc(F)cc2)NC(=O)N(CC(=O)N2CCN(S(=O)(=O)c3ccc(C)cc3)CC2)C1=O (stereo not given)	0	1	0	-1	1	0	.	.
CCn1c(COc2ccc(C)cc2)nnc1SCC(=O)C(C)(C)C	-5	-7	2	3	1	1	.	.
O=C(C1=NN(c2ccccc2)C2C(=O)N(c3ccc(Cl)cc3)C(=O)C12)c1ccccc1 (stereo not given)	-18	33*	15	9	5	4	23	35*
O=C(/C=C/c1cn(CC(O)CN2CCOCC2)c2ccccc12)c1cccs1 (stereo not given)	.	63*	7	.	.	.	82*	88*
CCOc1cc(/C=C2\CN(C)C/C(=C\c3ccc(O)c(OCC)c3)C2=O)ccc1O	5	5	3	5	1	1	.	.
CCOC(=O)C1(Cc2cccc(F)c2)CCN(Cc2nc(CC)[nH]c2C)CC1	-1	87*	6	30	75*	.	102*	107*
COc1ccccc1NS(=O)(=O)c1cc([N+](=O)[O-])ccc1N/N=C/c1sc(N2CCOCC2)nc1-c1ccccc1	3	97*	0	53*	75*	.	111*	110*
NC(=O)c1nc2c([nH]c1=O)CCCC2	.	.	.	-1	-3	-3	.	.
CCOC(=O)c1c(CSc2ccccc2)n(C)c2cc(Br)c(OC)c(O)c12	0	0	5	1	2	0	.	.
COC(=O)c1ccccc1CSc1nsc(/C=C/N(C)C)c1C#N	1	92*	0	16	55*	.	35*	48*
Cc1cccc(OCCn2ccnc2)c1	2	-1	-7	-7	-3	-3	.	.
O=C(N/N=C/c1cc(Cl)cc(Cl)c1O)c1ccncc1	-2	40*	14	29	4	.	37*	49*
CNn1cnc2ccsc2c1=O	5	-1	0	6	3	-9	.	.
N=C(N)SCc1nc2ccccc2c(=O)n1-c1ccccc1	-3	26*!	-2	2	16	26	28*	37*
Cc1csc(CNC(=O)c2cc(COc3c(C)cccc3C)on2)n1	-2	-3	6	-1	3	-3	.	.
O=c1cc(CN2CCCCC2)c2ccccc2o1	.	.	.	7	0	8	.	.
SMILES	IDE act	TPT1 inhibitor	IDE cell inh	CSN inh	HNF4A DNA FP	Rpn11 inh	caTPT1 confirm	RNase T1 inh
CC1CC(C)CN(S(=O)(=O)c2cccc(C(=O)N3CCN(c4ccc(F)cc4)CC3)c2)C1 (stereo not given)	2	.	1	-2	1	3	.	.
Cc1ccc(OCC(=O)N2CCc3ccccc3C2)c(C)c1	4	-5	5	3	-1	1	.	.
Cc1ccc(Nc2nc3ccccc3n3nnnc23)cc1	3	6	-1	7	-1	11	.	.
CC(=O)c1cc(NC(=O)c2cccc(C(F)(F)F)c2)c(=O)oc1/C=C/N(C)C	-14	117*	6	50	129	.	122*	128*
N#C/C(=C\c1ccc(O)c(O)c1)C(=O)N1CCCC1	-1	1	4	1	1	-8	.	.
COc1ccc(-c2cnc3c(NC(C)=O)cc(-c4ccsc4)cn23)cc1OC	.	.	.	27	17	54*	.	.
COC(=O)c1ccc(N)c(N=CC2=C(O)CC(C)(C)CC2=O)c1	2	31*	-3	26	22	.	9	13
CCN(CC)c1ccc(/C=C(\C#N)C(=O)NCc2ccccc2)cc1	-17	89*	23*	3	41*	-39	107*	114*
Cn1ncc2c(NCCc3ccccc3)nc(Cl)nc21	-3	.	.	1	6	3	.	.
COc1ccccc1N1C(=O)C2C(C(=O)c3ccccc3)=NN(c3ccc(Br)cc3)C2C1=O (stereo not given)	.	35*	3	24	32	22	27*	41*
COc1ccc(-n2c(O)c(/C=N/NS(=O)(=O)c3ccc(C)c([N+](=O)[O-])c3)c3ccccc3c2=O)cc1OC	-15	100*	1	148	172	.	114*	113*
COC(=O)CC/C(O)=C1\C(=O)CC(C)(C)CC1=NCc1nc2ccccc2[nH]1	-1	34*	5	-4	1	-2	13	18
COC(=O)C1(C)NC(c2ccc(Cl)cc2)C2C(=O)N(c3ccccc3)C(=O)C21 (stereo not given)	-2	82*	9	-2	1	-7	5	5
CC(=O)NC(Cc1cccc(F)c1)C(=O)NC1CCN(C(=O)Nc2ccc(C)cc2)CC1 (stereo not given)	4	24*	-5	2	2	-3	8	12
